Source: PubChem BioAssay
TRPC4 inh: blocks the mouse TRPC4 cation channel. HEK293 TRPC4beta/mu-opioid, DAMGO-evoked Fluo4 calcium flux; active compounds read low. Q9QUQ5. B-score at 10 µM. 300,000 compounds, 0.39% hits;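 active = B-score over 3 SD under the library average, no early fluorescence shift, positive overall ratio signal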
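Assay system: TRPC4beta/mu-opioid receptor HEK293 cell line; compound dosing: single concentration per test compound; detection: Fluo4 Ca2+ flux fluorescence; evaluation: per-well B score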
TRPC6 act: mouse TRPC6 channel activation. Q61143. HEK293-TRPC6 membrane potential dye fluorescence; active compounds read high. B-score at 10 µM. 310,000 compounds, 0.13% hits;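 active = B-score of the integrated fluorescence ratio above library mean plus 3 SD, and starting fluorescence ratio within library mean plus 5 SD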;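 also: higher score means more depolarization so channel activation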
TRPC4 agonist: TRPC4 (mouse) channel activation. HEK293 TRPC4beta/mu-opioid, Fluo4 calcium fluorescence; active compounds read high. 310,000 compounds, 0.49% hits. Q9QUQ5. B-score at 10 µM;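 active = B-score above 5 SD of library B-scores, and initial fluorescence ratio not above library mean plus 5 SD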;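 also: positive B-score marks a calcium rise read as TRPC4 activation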
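Material: TRPC4beta and mu-opioid receptor HEK293 stable cells | Incubation: 45 min room-temperature Fluo4 loading, 110 s read | Detection: Kinetic Fluo4 calcium fluorescence | Measure: Integrated baseline-normalised fluorescence ratio, converted to per-well B score | Benchmarks: Low control buffer alone, high control maximal DAMGO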
Kir21 block: Kir2.1 (mouse) channel inhibition; P35561; HEK293-Kir2.1, FluxOR thallium flux fluorescence; active compounds read low; B-score at 10 µM; 310,000 compounds, 0.85% hits;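 active = fluorescence ratio B-score at or below minus 3 SD of library scores, with starting-brightness B-score within 2 SD, cut at about -4.2 in these data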;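 also: channel flux triggered by added potassium and thallium sulfate stimulus; B-score of peak minus minimum fluorescence over baseline after thallium stimulus; more negative B-score means stronger Kir2.1 block with less thallium influx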
TRPC6 inhibitor: mouse TRPC6 channel inhibition; 310,000 compounds, 1.1% hits; Q61143; HEK293-TRPC6, membrane potential dye, ACh-evoked depolarization; active compounds read low; B-score at 10 µM;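 active = B-score under library mean minus 3 SD, initial fluorescence not abnormally high, positive integrated signal ratio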;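 also: B-score derived from integrated fluorescence ratio over the kinetic read; more negative B-score means stronger inhibition of depolarization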
TRPC4 PAM: TRPC4 (mouse) allosteric potentiation. Q9QUQ5. HEK293 TRPC4beta/mu-opioid, DAMGO EC20, Fluo-4 Ca2+ flux; active compounds read high. B-score at 10 µM. 310,000 compounds, 0.42% hits;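 active = B-score of calcium response area above 5 SD of library B-scores, with initial fluorescence ratio within 5 SD of library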
A number is an active result; n = inactive. Sampled rows, rich in hits. Any-hit rate of the full collection: about 2.9%.

SMILES | TRPC4 inh | TRPC6 act | TRPC4 agonist | Kir21 block | TRPC6 inhibitor | TRPC4 PAM
Cc1ccc(-c2ccc(CCC(=O)O)n2Cc2ccco2)cc1 | n | n | n | n | n | n
O=C(COc1ccccc1)N(Cc1ccco1)c1ccc(O)cc1 | n | n | n | n | n | n
COc1ccc2cc(C(=O)C3CCCN(C(=O)c4cc5nc(C)cc(C)n5n4)C3)ccc2c1 (configuration not stated) | n | n | n | n | n | n
COc1cc(/C=C(/C(=O)c2cccs2)c2nc3ccccc3[nH]2)ccc1O | n | n | n | -4.4 | n | n
CCOc1cccc2sc(N(CCCN(C)C)C(=O)c3ccc(S(=O)(=O)N(CC)Cc4ccccc4)cc3)nc12 | n | n | n | n | n | n
Cc1ccc(C(=O)N/N=C\c2cc3c(cc2Br)OCO3)s1 | n | n | n | n | n | n
Cc1ccc(NC(=S)NCc2cccs2)c(C)c1 | n | n | n | n | n | n
Cc1ccc(CN2CCN(/N=C/c3ccc(Cl)c([N+](=O)[O-])c3)CC2)cc1 | n | n | n | n | n | n
Cc1ccc(CN2C(=O)CSc3ccc(C(=O)NCCN4CCOCC4)cc32)cc1 | n | n | n | n | n | n
Cc1nn(C)cc1S(=O)(=O)NC1CCCC1 | n | n | n | n | n | n
CCOCCCNc1ncnc2c1[nH]c1ccccc12 | n | n | n | n | n | n
CCOC(=O)C1(CC2CC2)CCN(Cc2ccc(O)c(Cl)c2)CC1 | -7 | n | 75 | n | n | n
CCC(=O)N1CCc2cc(S(=O)(=O)CCC(=O)Nc3ccc(C)cn3)ccc21 | n | n | n | n | n | n
COc1cccc(CC(=O)NC2CCCN(Cc3ccc(Cl)cc3)C2)c1 (configuration not stated) | n | n | n | n | n | 14
COc1ccccc1CNCC(O)Cn1c2ccccc2c2ccccc21 (configuration not stated) | n | n | 80 | -13 | n | n
Cc1ccc(-n2nc3c(c2NC(=O)c2ccccc2)CS(=O)(=O)C3)cc1C | n | n | n | n | n | n
CC(=O)OCCNc1cc(Sc2nc3ccccc3[nH]2)c2nonc2c1[N+](=O)[O-] | n | n | n | -4.5 | n | n
COc1ccc(CC(=O)Nc2ccccc2N2CCCC2)cc1 | n | n | n | -6.33 | n | n
O=C(Nc1cnn(C23CC4CC(CC(C4)C2)C3)c1)c1cnn2cccnc12 | n | n | n | n | n | 73
Cc1ccc(N/C=C(\C#N)S(=O)(=O)c2ccccc2)cc1 | n | n | n | n | n | n
COC(=O)c1sccc1NC(=O)c1ccc(C#N)cc1 | n | n | n | n | -5 | n
CCn1cc(S(=O)(=O)Nc2ccc(Cl)cc2F)cn1 | n | n | n | n | n | n
CCOC(=O)C[C@H]1c2cc(F)ccc2S(=O)(=O)N1c1ccccc1 | n | n | n | -5 | n | n
O=C(Nc1ccc2c(c1)OCCO2)C1CCCN(S(=O)(=O)c2cnc[nH]2)C1 (configuration not stated) | n | n | n | n | n | n
CCCCC(CC)c1nnc(NC(=O)c2cccs2)s1 (configuration not stated) | -9 | n | n | n | n | n
SMILES | TRPC4 inh | TRPC6 act | TRPC4 agonist | Kir21 block | TRPC6 inhibitor | TRPC4 PAM
COc1cc2c(c(OC)c1OC)-c1c(cc3c(c1OC)OCO3)[C@@H](OC(C)=O)[C@H](C)[C@H](C)C2 | n | n | n | n | n | n
CN1CCN(CCOC2Cc3ccccc3Sc3ccc(Cl)cc32)CC1 (configuration not stated) | n | n | n | -10 | n | n
Cc1ccccc1/C(N)=N/O | n | n | n | n | n | n
CCNC(=S)N(Cc1cc2cc(C)c(C)cc2[nH]c1=O)C1CCCC1 | n | n | n | n | n | n
COc1cccc(-n2nc(C(N)=O)c(O)cc2=O)c1 | n | n | n | n | n | n
C1CCC(C(CC2CCCCN2)C2CCCCC2)CC1 (configuration not stated) | n | n | n | -7.5 | n | n
COc1ccc(C(=O)C2CCCN(C3Cc4ccccc4C3)C2)c(OC)c1 (configuration not stated) | n | n | n | n | n | n
COc1cccc(-c2nc(CS(=O)(=O)CC(=O)NCCCN3CC(C)CC(C)C3)c(C)o2)c1 (configuration not stated) | n | n | 65 | n | n | n
O=C(CSc1ncn[nH]1)Nc1ccccc1Sc1ccc(Cl)cc1 | n | n | n | -4.7 | n | n
O=C(COC(=O)C1(c2cccc(F)c2)CCCC1)NCc1cccs1 | n | n | n | -5.27 | n | n
Cc1ccc(Cn2c(SCCN3CCCCC3)nc3c2c(=O)[nH]c(=O)n3C)cc1 | n | n | n | n | n | n
COc1ccc(C(=O)NCC(c2ccco2)N2CCc3ccccc32)c(OC)c1 (configuration not stated) | n | n | n | n | n | 10
C=CCNC(=O)c1ccc([N+](=O)[O-])c(Cl)c1 | n | n | n | n | n | n
Fc1ccc(-n2cc(CNCCc3ccccn3)c(-c3ccccc3Cl)n2)cc1 | n | n | 253 | n | n | n
COc1ccc(CC(=O)Nc2ccccc2N2CCCC2)cc1OC | n | n | n | -4.45 | n | n
CC(C)COc1ccc(-c2nn(-c3ccccc3)cc2CO)cc1 | n | n | n | n | n | 10
COn1c(-c2ccc(Cl)cc2)nc2ncccc21 | n | n | n | n | n | n
CCOc1ccccc1OCCN1CCC(Cc2ccccc2)CC1 | n | n | n | n | n | n
O=C1OC(N2CCN(C/C=C/c3ccccc3)CC2)c2ccccc21 (configuration not stated) | n | n | 83 | n | n | n
Cc1cccc(Nc2nc(N)c([N+](=O)[O-])c(NCc3ccco3)n2)c1 | n | n | n | n | n | 10
C=CCn1c(SCc2nc3ccccc3c(=O)[nH]2)nc2scc(C3CC3)c2c1=O | n | n | n | n | n | n
CC12CC3CC(C)(C1)CC(C(=O)N1CCCC1)(C3)C2 | -6 | n | n | n | n | n
COc1ccccc1OCC(=O)NC1CCCc2ccccc21 (configuration not stated) | n | n | n | -4.9 | n | n
CN(CCNS(=O)(=O)c1ccc2c(c1)oc(=O)n2C)Cc1ccccc1 | n | n | n | n | n | 19
O=C(O)c1ccc2c(c1)C(=O)N(c1cccc(S(=O)(=O)Nc3cccc(C(F)(F)F)c3)c1)C2=O | n | n | n | n | n | n
Cc1ccc(-c2c(C(=O)N/N=C/c3ccc(OC(C)C)cc3)nnn2-c2nonc2N)cc1 | n | n | n | n | n | 18
